{"source": "ChEMBL document CHEMBL3400013", "about": "“Synthesis and biological activity evaluation of hydrazone derivatives based on a Tröger's base skeleton” (Bioorg Med Chem, 2015)", "note": "The source made the active and inactive calls. No cut-off for these calls is given here.", "data": [{"tested_on": "MRC5", "test": "Cytostatic activity against human MRC5 cells after 72 hrs by MTT assay", "assay_type": "ADME, cell-based", "details": "MRC5, 72 h", "method_in_brief": "(§1)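 Cells were seeded at 25,000–30,000 per well and pre-incubated for 24 h at 37°C in 5% CO2. Four-fold compound dilutions were added in duplicate and incubated for 72 h. MTT was added for 1–4 h, and formazan was dissolved in 10% aq SDS (pH 5.5) overnight at 37°C. OD was read at 540 nm. IC50 came from dose-response curves, mean ± SD of eight independent experiments.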", "units": {"IC50": "µM"}, "values": [{"smiles": "O=C(N/N=C/c1cc([N+](=O)[O-])ccc1O)c1ccc2c3c(ccc2c1)N1Cc2c(ccc4cc(C(=O)N/N=C/c5cc([N+](=O)[O-])ccc5O)ccc24)N(C3)C1", "IC50": 88.8}]}, {"tested_on": "Candida tropicalis", "test": "Antifungal activity against Candida tropicalis up to 200 uM after 24 to 48 hrs by broth microdilution method", "assay_type": "functional, organism-based", "details": "not given", "values": [{"smiles": "O=C(N/N=C/c1cc([N+](=O)[O-])ccc1O)c1ccc2c3c(ccc2c1)N1Cc2c(ccc4cc(C(=O)N/N=C/c5cc([N+](=O)[O-])ccc5O)ccc24)N(C3)C1", "Activity": "inactive"}]}, {"tested_on": "not listed separately", "test": "Metal chelating activity of the compound assessed as formation of Mg2+ complex by UV-vis spectrometry", "assay_type": "physicochemical", "details": "not given", "values": [{"smiles": "O=C(N/N=C/c1cc([N+](=O)[O-])ccc1O)c1ccc2c3c(ccc2c1)N1Cc2c(ccc4cc(C(=O)N/N=C/c5cc([N+](=O)[O-])ccc5O)ccc24)N(C3)C1", "Activity": "Not Active"}]}, {"tested_on": "Pichia kudriavzevii", "test": "Antifungal activity against Candida crusei up to 200 uM after 24 to 48 hrs by broth microdilution method", "assay_type": "functional, organism-based", "details": "not given", "values": [{"smiles": "O=C(N/N=C/c1cc([N+](=O)[O-])ccc1O)c1ccc2c3c(ccc2c1)N1Cc2c(ccc4cc(C(=O)N/N=C/c5cc([N+](=O)[O-])ccc5O)ccc24)N(C3)C1", "Activity": "inactive"}]}, {"tested_on": "not listed separately", "test": "Cytostatic activity against human p53-/- HCT116 cells after 72 hrs by MTT assay", "assay_type": "functional, cell-based", "details": "HCT-116, 72 h", "method_in_brief": "as §1", "units": {"IC50": "µM"}, "values": [{"smiles": "O=C(N/N=C/c1cc([N+](=O)[O-])ccc1O)c1ccc2c3c(ccc2c1)N1Cc2c(ccc4cc(C(=O)N/N=C/c5cc([N+](=O)[O-])ccc5O)ccc24)N(C3)C1", "IC50": "> 100"}]}, {"tested_on": "Pseudomonas aeruginosa", "test": "Antimicrobial activity against Pseudomonas aeruginosa CCM 395 up to 200 uM after 24 to 48 hrs by broth microdilution method", "assay_type": "functional, organism-based", "details": "not given", "values": [{"smiles": "O=C(N/N=C/c1cc([N+](=O)[O-])ccc1O)c1ccc2c3c(ccc2c1)N1Cc2c(ccc4cc(C(=O)N/N=C/c5cc([N+](=O)[O-])ccc5O)ccc24)N(C3)C1", "Activity": "inactive"}]}, {"tested_on": "Staphylococcus aureus", "test": "Antimicrobial activity against Staphylococcus aureus CCM 3953 up to 200 uM after 24 to 48 hrs by broth microdilution method", "assay_type": "functional, organism-based", "details": "not given", "values": [{"smiles": "O=C(N/N=C/c1cc([N+](=O)[O-])ccc1O)c1ccc2c3c(ccc2c1)N1Cc2c(ccc4cc(C(=O)N/N=C/c5cc([N+](=O)[O-])ccc5O)ccc24)N(C3)C1", "Activity": "inactive"}]}, {"tested_on": "Staphylococcus haemolyticus", "test": "Antimicrobial activity against methicillin-resistant Staphylococcus haemolyticus A1/16568 up to 200 uM after 24 to 48 hrs by broth microdilution method", "assay_type": "functional, organism-based", "details": "not given", "values": [{"smiles": "O=C(N/N=C/c1cc([N+](=O)[O-])ccc1O)c1ccc2c3c(ccc2c1)N1Cc2c(ccc4cc(C(=O)N/N=C/c5cc([N+](=O)[O-])ccc5O)ccc24)N(C3)C1", "Activity": "inactive"}]}, {"tested_on": "Nucleic Acid", "test": "Binding affinity to DNA (unknown origin) assessed as DNA intercalation by UV-visible spectrophotometry in presence of Ni2+", "assay_type": "nucleic-acid assay", "details": "not given", "values": [{"smiles": "O=C(N/N=C/c1cc([N+](=O)[O-])ccc1O)c1ccc2c3c(ccc2c1)N1Cc2c(ccc4cc(C(=O)N/N=C/c5cc([N+](=O)[O-])ccc5O)ccc24)N(C3)C1", "Activity": "Active"}]}, {"tested_on": "BJ", "test": "Selectivity index, ratio of IC50 for human BJ cells to IC50 for human K562-TAX cells", "assay_type": "functional", "details": "not given", "values": [{"smiles": "O=C(N/N=C/c1cc([N+](=O)[O-])ccc1O)c1ccc2c3c(ccc2c1)N1Cc2c(ccc4cc(C(=O)N/N=C/c5cc([N+](=O)[O-])ccc5O)ccc24)N(C3)C1", "Ratio IC50": 0.9}]}, {"tested_on": "BJ", "test": "Selectivity index, ratio of IC50 for human BJ cells to IC50 for human p53-/- HCT116 cells", "assay_type": "functional", "details": "not given", "values": [{"smiles": "O=C(N/N=C/c1cc([N+](=O)[O-])ccc1O)c1ccc2c3c(ccc2c1)N1Cc2c(ccc4cc(C(=O)N/N=C/c5cc([N+](=O)[O-])ccc5O)ccc24)N(C3)C1", "Ratio IC50": 0.9}]}, {"tested_on": "not listed separately", "test": "Cytostatic activity against human K562-TAX cells after 72 hrs by MTT assay", "assay_type": "functional, cell-based", "details": "not given", "method_in_brief": "as §1", "units": {"IC50": "µM"}, "values": [{"smiles": "O=C(N/N=C/c1cc([N+](=O)[O-])ccc1O)c1ccc2c3c(ccc2c1)N1Cc2c(ccc4cc(C(=O)N/N=C/c5cc([N+](=O)[O-])ccc5O)ccc24)N(C3)C1", "IC50": "> 100"}]}, {"tested_on": "BJ", "test": "Selectivity index, ratio of IC50 for human BJ cells to IC50 for human CEM-DNR cells", "assay_type": "functional", "details": "not given", "values": [{"smiles": "O=C(N/N=C/c1cc([N+](=O)[O-])ccc1O)c1ccc2c3c(ccc2c1)N1Cc2c(ccc4cc(C(=O)N/N=C/c5cc([N+](=O)[O-])ccc5O)ccc24)N(C3)C1", "Ratio IC50": 0.9}]}, {"tested_on": "Enterococcus faecalis", "test": "Antimicrobial activity against Enterococcus faecalis CCM 4224 up to 200 uM after 24 to 48 hrs by broth microdilution method", "assay_type": "functional, organism-based", "details": "not given", "values": [{"smiles": "O=C(N/N=C/c1cc([N+](=O)[O-])ccc1O)c1ccc2c3c(ccc2c1)N1Cc2c(ccc4cc(C(=O)N/N=C/c5cc([N+](=O)[O-])ccc5O)ccc24)N(C3)C1", "Activity": "inactive"}]}, {"tested_on": "A549", "test": "Selectivity index, ratio of IC50 for human MRC5 cells to IC50 for human A549 cells", "assay_type": "functional", "details": "not given", "values": [{"smiles": "O=C(N/N=C/c1cc([N+](=O)[O-])ccc1O)c1ccc2c3c(ccc2c1)N1Cc2c(ccc4cc(C(=O)N/N=C/c5cc([N+](=O)[O-])ccc5O)ccc24)N(C3)C1", "Ratio IC50": 0.9}]}, {"tested_on": "not listed separately", "test": "Metal chelating activity of the compound assessed as formation of Cu2+ complex by UV-vis spectrometry", "assay_type": "physicochemical", "details": "not given", "values": [{"smiles": "O=C(N/N=C/c1cc([N+](=O)[O-])ccc1O)c1ccc2c3c(ccc2c1)N1Cc2c(ccc4cc(C(=O)N/N=C/c5cc([N+](=O)[O-])ccc5O)ccc24)N(C3)C1", "Activity": "Active"}]}, {"tested_on": "Nucleic Acid", "test": "Binding affinity to DNA (unknown origin) assessed as DNA intercalation by UV-visible spectrophotometry", "assay_type": "nucleic-acid assay", "details": "not given", "values": [{"smiles": "O=C(N/N=C/c1cc([N+](=O)[O-])ccc1O)c1ccc2c3c(ccc2c1)N1Cc2c(ccc4cc(C(=O)N/N=C/c5cc([N+](=O)[O-])ccc5O)ccc24)N(C3)C1", "Activity": "inactive"}]}, {"tested_on": "not listed separately", "test": "Cytostatic activity against human CEM-DNR cells after 72 hrs by MTT assay", "assay_type": "functional, cell-based", "details": "not given", "method_in_brief": "as §1", "units": {"IC50": "µM"}, "values": [{"smiles": "O=C(N/N=C/c1cc([N+](=O)[O-])ccc1O)c1ccc2c3c(ccc2c1)N1Cc2c(ccc4cc(C(=O)N/N=C/c5cc([N+](=O)[O-])ccc5O)ccc24)N(C3)C1", "IC50": "> 100"}]}, {"tested_on": "Nucleic Acid", "test": "Binding affinity to DNA (unknown origin) assessed as DNA intercalation by UV-visible spectrophotometry in presence of Co2+", "assay_type": "nucleic-acid assay", "details": "not given", "values": [{"smiles": "O=C(N/N=C/c1cc([N+](=O)[O-])ccc1O)c1ccc2c3c(ccc2c1)N1Cc2c(ccc4cc(C(=O)N/N=C/c5cc([N+](=O)[O-])ccc5O)ccc24)N(C3)C1", "Activity": "Active"}]}, {"tested_on": "CCRF-CEM", "test": "Cytostatic activity against human CCRF-CEM cells after 72 hrs by MTT assay", "assay_type": "functional, cell-based", "details": "not given", "method_in_brief": "as §1", "units": {"IC50": "µM"}, "values": [{"smiles": "O=C(N/N=C/c1cc([N+](=O)[O-])ccc1O)c1ccc2c3c(ccc2c1)N1Cc2c(ccc4cc(C(=O)N/N=C/c5cc([N+](=O)[O-])ccc5O)ccc24)N(C3)C1", "IC50": "> 100"}]}, {"tested_on": "not listed separately", "test": "Metal chelating activity of the compound assessed as formation of Fe2+ complex by UV-vis spectrometry", "assay_type": "physicochemical", "details": "not given", "values": [{"smiles": "O=C(N/N=C/c1cc([N+](=O)[O-])ccc1O)c1ccc2c3c(ccc2c1)N1Cc2c(ccc4cc(C(=O)N/N=C/c5cc([N+](=O)[O-])ccc5O)ccc24)N(C3)C1", "Activity": "Not Active"}]}, {"tested_on": "not listed separately", "test": "Metal chelating activity of the compound assessed as formation of Co2+ complex by UV-vis spectrometry", "assay_type": "physicochemical", "details": "not given", "values": [{"smiles": "O=C(N/N=C/c1cc([N+](=O)[O-])ccc1O)c1ccc2c3c(ccc2c1)N1Cc2c(ccc4cc(C(=O)N/N=C/c5cc([N+](=O)[O-])ccc5O)ccc24)N(C3)C1", "Activity": "Active"}]}, {"tested_on": "A549", "test": "Selectivity index, ratio of IC50 for human BJ cells to IC50 for human A549 cells", "assay_type": "functional", "details": "not given", "values": [{"smiles": "O=C(N/N=C/c1cc([N+](=O)[O-])ccc1O)c1ccc2c3c(ccc2c1)N1Cc2c(ccc4cc(C(=O)N/N=C/c5cc([N+](=O)[O-])ccc5O)ccc24)N(C3)C1", "Ratio IC50": 0.9}]}, {"tested_on": "BJ", "test": "Cytostatic activity against human BJ cells after 72 hrs by MTT assay", "assay_type": "ADME, cell-based", "details": "not given", "method_in_brief": "as §1", "units": {"IC50": "µM"}, "values": [{"smiles": "O=C(N/N=C/c1cc([N+](=O)[O-])ccc1O)c1ccc2c3c(ccc2c1)N1Cc2c(ccc4cc(C(=O)N/N=C/c5cc([N+](=O)[O-])ccc5O)ccc24)N(C3)C1", "IC50": "> 100"}]}, {"tested_on": "MRC5", "test": "Selectivity index, ratio of IC50 for human MRC5 cells to IC50 for human K562-TAX cells", "assay_type": "functional", "details": "not given", "values": [{"smiles": "O=C(N/N=C/c1cc([N+](=O)[O-])ccc1O)c1ccc2c3c(ccc2c1)N1Cc2c(ccc4cc(C(=O)N/N=C/c5cc([N+](=O)[O-])ccc5O)ccc24)N(C3)C1", "Ratio IC50": 0.9}]}]}
